The values below come from ChEMBL document CHEMBL4017544 (J Med Chem, 2017).

The test system of series [1] is Mus musculus. Kind of series: Toxicity in db/db mouse assessed as effect on food consumption at 1 to 2 mg/kg, ip administered thrice per week for 12 consecutive weeks measured every other day. The class given is organism-based. The conditions noted are these: in vivo. In a few lines: (§1)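 Male db/db mice (8 weeks old, specific pathogen-free, normal chow and filtered water ad libitum) were randomized and dosed i.p. three times weekly for 12 consecutive weeks; vehicle was 5% Tween-80 in 0.9% saline. Body weight and food and water consumption were recorded every other day.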

Series [2] deals with Mus musculus. Kind of series: Renoprotective activity in db/db mouse assessed as […] in number of intraglomerular mesangial cells at 1 to 2 mg/kg, ip administered trice per week for 12 consecutive weeks measured at 11 weeks post dose by H/E-staining based microscopic analysis. It counts as functional, organism-based. In a few lines:
(§2)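 Male db/db mice, 8 weeks old, were randomized and dosed i.p. three times weekly for 12 weeks (vehicle: 5% Tween-80 in 0.9% saline; n = 6 per group). Kidneys were fixed in 4% PFA and paraffin-embedded. 5 μm sections were stained with HE, PAS or Masson's trichrome and examined at ×400.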

In series [3] the test system is Mus musculus. Kind of series: Antidiabetic nephropathic activity in db/db mouse assessed as reduction in plasma creatinine levels at 1 to 2 mg/kg, ip administered thrice per week for 12 consecutive weeks measured at 11 weeks post dose. It counts as functional, organism-based.
A further series relates to Kidney. Kind of series: In vivo drug metabolism in Sprague-Dawley rat assessed as CDDO-Me formation in kidney at 30 mg/kg, ip measured at 30 mins by LC-MS/MS analysis. It counts as ADME, organism-based. Conditions: 0.5 h. Summed up: (§3)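 Rats given a single ip injection, 20 mg/kg (0.04 mmol) of CDDO-Me or 30 mg/kg (0.04 mmol) of the prodrug; heart, kidney and liver collected over time; parent compound and liberated CDDO-Me measured by LC-MS/MS.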

A short description of series [4]: Drug level in Sprague-Dawley rat kidney at 30 mg/kg, ip measured at 30 mins by LC-MS/MS analysis. It counts as ADME, organism-based. Conditions: read-out: Drug uptake. In a few lines: as §3
Series [5] relates to Mus musculus. Kind of series: Renoprotective activity in db/db mouse assessed as reduction of fibrosis in glomeruli at 1 to 2 mg/kg, ip administered trice per week for 12 consecutive weeks measured at 11 weeks post dose by H/E-staining based microscopic analysis. The class given is functional, organism-based. In a few lines: as §2
Series [6] addresses Kelch-like ECH-associated protein 1 (Homo sapiens) (UniProt Q14145). Put plainly: Inhibition of Keap1/Nrf2 (unknown origin) interaction transfected in HEK293 cells assessed as increase in cytosolic HO-1 levels at 200 to 1000 nM after 48 hrs by Western blot analysis. The class given is cell-based. In a few lines:
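HEK293 cells grown in high-glucose DMEM with 10% FBS were treated in triplicate at 200 or 1000 nM for 48 h. Nuclear and cytosolic Nrf2, HO-1 and cytoplasmic NQO1 were measured by western blot with specific antibodies, with TBP and β-actin among the probed proteins. The nuclear/cytosolic Nrf2 ratio was derived from these blots. Three independent experiments, mean ± SD.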
For orientation: Immunoblotting shows a protein as a band on a membrane.

Series [7] can be described thus: Drug level in Krebs buffer treated with 1-Hydroxyl-2-cyano-3-(4-(methyl-L-glutaminate-N5-yl)-benzyloxy)-12-oxo-oleana-2(3),9(11)-dien-28-oic Acid Methyl Ester assessed as bovine kidney GGT-mediated metabolite formation at 100 uM at pH 7.4 after 8 hrs in presence of porcine liver esterase by HPLC analysis. The class given is ADME, Bos taurus. The conditions noted are these: cattle, isolated protein, pH 7.4, 8 h. Summed up: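 Substrate at 100 μM in Krebs buffer, pH 7.4, 37 °C, with porcine liver esterase (2 U/mL), GGT (1 U/mL) and Gly-Gly (5 mM) for 8 h, in triplicate; products quantified by HPLC.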

For series [8], the system named is Mus musculus. Kind of series: Toxicity in db/db mouse assessed as increase in body weight at 0.65 mg/kg, ip administered thrice per week for 12 consecutive weeks measured every other day (reference value: 15%). The conditions noted are these: in vivo. It counts as organism-based. In a few lines: as §1
Series [9] deals with Mus musculus. Put plainly: Renoprotective activity in db/db mouse assessed as reduction of fibrosis in glomeruli at 0.65 mg/kg, ip administered trice per week for 12 consecutive weeks measured at 11 weeks post dose by H/E-staining based microscopic analysis. It counts as functional, organism-based. In a few lines:
as §2

Series [10] relates to Mus musculus. Kind of series: Renoprotective activity in db/db mouse assessed as reduction in mesangial expansion at 0.65 mg/kg, ip administered trice per week for 12 consecutive weeks measured at 11 weeks post dose by TEM microscopic analysis. It counts as functional, organism-based. Summed up: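 Male db/db mice (8 weeks old) were dosed i.p. three times weekly for 12 weeks in 5% Tween-80/0.9% saline, n = 6. Kidney tissue was fixed in 3% glutaraldehyde, cut into 80 nm ultrathin sections and examined by TEM. GBM thickness was measured at 30 random locations from three sections per kidney and averaged per mouse.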

Activity calls are given as the source filed them. No cut-off for these calls is given here.

Chain of Kelch-like ECH-associated protein 1 (Homo sapiens) (Q14145 whole entry): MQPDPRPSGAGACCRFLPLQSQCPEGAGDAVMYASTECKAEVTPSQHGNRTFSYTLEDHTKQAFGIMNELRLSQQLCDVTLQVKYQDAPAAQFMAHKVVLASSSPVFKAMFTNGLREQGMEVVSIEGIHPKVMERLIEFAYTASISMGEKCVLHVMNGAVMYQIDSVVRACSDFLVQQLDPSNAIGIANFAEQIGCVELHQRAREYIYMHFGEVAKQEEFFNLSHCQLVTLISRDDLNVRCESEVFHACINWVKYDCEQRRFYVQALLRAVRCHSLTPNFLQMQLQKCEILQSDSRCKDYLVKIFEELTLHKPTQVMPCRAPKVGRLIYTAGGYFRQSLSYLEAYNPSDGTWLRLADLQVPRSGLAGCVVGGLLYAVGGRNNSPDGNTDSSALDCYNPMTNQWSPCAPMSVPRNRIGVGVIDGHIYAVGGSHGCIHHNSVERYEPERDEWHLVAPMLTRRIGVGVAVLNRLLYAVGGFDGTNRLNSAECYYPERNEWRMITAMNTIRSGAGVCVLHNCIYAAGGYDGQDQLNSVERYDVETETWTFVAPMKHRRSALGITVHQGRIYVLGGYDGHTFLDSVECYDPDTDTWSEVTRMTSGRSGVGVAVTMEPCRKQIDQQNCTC

For the molecule `COC(=O)[C@@H](N)CCC(=O)Nc1ccc(COC2=C(C#N)[C@H](O)[C@]3(C)C4=CC(=O)[C@@H]5[C@@H]6CC(C)(C)CC[C@]6(C(=O)OC)CC[C@@]5(C)[C@]4(C)CC[C@H]3C2(C)C)cc1`, the Activity result in the series with Mus musculus [1] is reported as “Non-Toxic”. The result in the series on Mus musculus [2], with Mus musculus [3] and in the series with Mus musculus [5] was Active. The Drug metabolism in the series with Kidney is 0.09 µg/g. Further, the concentration at 0.5 h in [4] was 1000 ng/g.

Take `COC(=O)[C@]12CCC(C)(C)C[C@H]1[C@H]1C(=O)C=C3[C@@]4(C)C=C(C#N)C(=O)C(C)(C)[C@@H]4CC[C@@]3(C)[C@]1(C)CC2` [BARDOXOLONE METHYL]: in series [6], the inhibition result was “Active”. Also, the Drug metabolism entry in [7] was “Metabolite_Detected”. The Activity in the series with Mus musculus [8] turned out to be 11.3%. Further, the result in the series on Mus musculus [9] and in the series on Mus musculus [10] was Active.
